Assay results reported in ChEMBL document CHEMBL4765486, “Novel Nonsecosteroidal Vitamin D Receptor Modulator Combined with Gemcitabine Enhances Pancreatic Cancer Therapy through Remodeling of the Tumor Microenvironment” (J Med Chem, 2021).
Active and inactive are the calls of the source. Unless noted, no cut-off for these calls is given here.

Columns and labels:
LTC-14 [1] = assay: Inhibition of rat LTC-14 cell activation assessed decrease in TGF-beta1 induced Colla1 mRNA expression at 0.5 uM incubated for 24 hrs by q-PCR analysis; type: functional
Procedure, shortened: (§1)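 Immortalized rat PSC line LTC-14, about 1×10^5 cells per well, was grown 24 h at 37 °C in 5% CO2. Cells then received compound (0.5 μM) plus TGF-β1 for 24 h; TGF-β1 is stated as 0.5 ng/mL in the text and 5 ng/mL in the methods. Col1a1 and Acta2 mRNA were measured by RT-qPCR. Mean ± SD versus TGF-β1 alone.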

[2] = biological target: T1, Vitamin D3 receptor (Homo sapiens) (UniProt P11473); assay: Binding affinity to VDR (unknown origin) at 1 uM by fluorescence polarization assay relative to calcipotriol
T1 sequence (whole entry): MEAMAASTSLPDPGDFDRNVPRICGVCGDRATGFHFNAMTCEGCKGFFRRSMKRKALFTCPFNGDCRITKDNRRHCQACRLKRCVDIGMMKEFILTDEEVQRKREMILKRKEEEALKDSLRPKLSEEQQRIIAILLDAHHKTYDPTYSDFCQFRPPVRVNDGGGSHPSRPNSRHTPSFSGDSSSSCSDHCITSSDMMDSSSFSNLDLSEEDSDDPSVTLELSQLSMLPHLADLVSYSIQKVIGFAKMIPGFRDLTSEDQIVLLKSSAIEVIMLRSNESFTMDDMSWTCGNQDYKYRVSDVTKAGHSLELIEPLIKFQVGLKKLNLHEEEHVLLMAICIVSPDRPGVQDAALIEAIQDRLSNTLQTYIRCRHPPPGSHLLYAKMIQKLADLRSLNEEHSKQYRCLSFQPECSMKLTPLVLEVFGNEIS
Procedure, shortened: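 PolarScreen VDR competitor fluorescence polarization assay with compounds at 1 μM in triplicate. Read-out used 535 nm excitation and 590 nm emission filters.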

[3] = Cytotoxicity against rat LTC-14 cells assessed as reduction in cell proliferation incubated for 24 hrs by MTT assay; type: cell-based; details: LTC-14, 24 h
LTC-14 [4] = assay: Inhibition of rat LTC-14 cells activation assessed decrease in TGF-beta1 induced Acta2 mRNA expression at 0.5 uM incubated for 24 hrs by q-PCR analysis; type: functional, cell-based; procedure, shortened: as §1
[5] = Cytotoxicity against rat DSL-6A/C1 cells assessed as reduction in cell proliferation at 0.5 uM incubated for 24 hrs by MTT assay; type: cell-based; details: dsl-6a/c1, 24 h
LTC-14 [6] = assay: Inhibition of rat LTC-14 cells activation assessed decrease in TGF-beta1 induced collagen 1 protein expression at 0.5 uM incubated for 24 hrs by Western blot analysis; type: functional, cell-based
Procedure, shortened: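 LTC-14 cells were treated for 24 h with compound (0.5 μM) plus TGF-β1 (0.5 ng/mL in the text, 5 ng/mL in the methods). Lysates were run on 10% SDS-PAGE, transferred to PVDF and probed with rabbit anti-collagen I, with β-actin as reference. Bands were quantified by densitometry versus TGF-β1 alone.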

LTC-14 [7] = assay: Inhibition of rat LTC-14 cells activation assessed as inhibition of Periodin-mRNA expression at 0.5 uM treated under conditioned media of DSL-6A/C1 cells for 24 hrs by q-PCR analysis; type: functional, cell-based
Procedure, shortened: (§2)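 LTC-14 PSCs were exposed for 24 h to conditioned medium from rat DSL-6A/C1 cancer cells containing compound at 0.5 μM. Pdgfa, Pdgfb, Fgf2, Hgf and Periodin mRNA were quantified by RT-qPCR. Three repeats, mean ± SD versus CM alone.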

LTC-14 [8] = assay: Inhibition of rat LTC-14 cells activation assessed as inhibition of PDGFB mRNA expression at 0.5 uM treated under conditioned media of DSL-6A/C1 cells for 24 hrs by q-PCR analysis; type: functional, cell-based; procedure, shortened: as §2
LTC-14 [9] = assay: Inhibition of rat LTC-14 cells activation assessed as inhibition of PDGFA mRNA expression at 0.5 uM treated under conditioned media of DSL-6A/C1 cells for 24 hrs by q-PCR analysis; type: functional, cell-based; procedure, shortened: as §2
LTC-14 [10] = assay: Inhibition of rat LTC-14 cells activation assessed as inhibition of Fgf mRNA expression at 0.5 uM treated under conditioned media of DSL-6A/C1 cells for 24 hrs by q-PCR analysis; type: functional, cell-based; procedure, shortened: as §2
LTC-14 [11] = assay: Inhibition of rat LTC-14 cells activation assessed as inhibition of Hgf mRNA expression at 0.5 uM treated under conditioned media of DSL-6A/C1 cells for 24 hrs by q-PCR analysis; type: functional, cell-based; procedure, shortened: as §2
LTC-14 [12] = assay: Inhibition of rat LTC-14 cells interaction with DSL-6A/C1 cells in conditioned media assessed as inhibition of PDGF-A protein expression at 0.5 uM measured after 24 hrs by Western blot analysis; type: functional, cell-based
Procedure, shortened: (§3)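 LTC-14 cells were treated for 24 h with DSL-6A/C1 conditioned medium plus compound (0.5 μM). Proteins were separated on 10% SDS-PAGE, transferred to PVDF and probed with rabbit anti-PDGF-A or anti-POSTN, with β-actin as loading reference.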

Mus musculus = assay: Inhibition of GFP-tagged rat LTC-14 cells activation in BALB/c nude mouse xenografted along with luciferase-tagged DSL-6A/C1-Luc cells assessed as reduction in alpha-smooth muscle actin expression in tumor at 500 ug/kg, ip administered once every 3 days for 12 days coadministered with gemcitabine at 100 mg/kg by DAPI staining based laser confocal scanning microscopy; type: functional, organism-based; details: dose 500.0 µg/kg, time 12.0 day
Procedure, shortened: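 Tumours were taken from orthotopic co-inoculated nude mice given gemcitabine 100 mg/kg plus compound (500 μg/kg) or calcipotriol (60 μg/kg) ip for 12 days. Sections were fixed in 4% PFA, permeabilised with 0.5% Triton X-100 and blocked in 5% BSA. They were incubated with anti-α-SMA overnight at 4 °C, then an Alexa Fluor 594 secondary for 1 h at 37 °C, DAPI-counterstained and imaged by confocal microscopy.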

DSL-6A/C1 [13] = assay: Antiproliferative activity against rat DSL-6A/C1 cells assessed as reduction in cell viability at 0.5 uM incubated for 24 hrs compound treated LTC-14-CM cells by MTT assay; type: functional, cell-based
Procedure, shortened: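 LTC-14 PSCs were pretreated with compound for 24 h. Their collected supernatant was used to culture DSL-6A/C1 cells, and proliferation was read by MTT: 4 h incubation with MTT (5 mg/mL stock), absorbance at 570 nm. Run in triplicate, compared with untreated PSC-CM.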

LTC-14 [14] = assay: Inhibition of rat LTC-14 cells interaction with DSL-6A/C1 cells in conditioned media assessed as inhibition of POSTN protein expression at 0.5 uM measured after 24 hrs by Western blot analysis; type: functional, cell-based; procedure, shortened: as §3
DSL-6A/C1 [15] = assay: Antiproliferative activity against rat DSL-6A/C1 cells assessed as reduction in cell viability at 0.5 uM treated with conditioned media of LTC-14 cells for 24 hrs by MTT assay; type: functional, cell-based
Procedure, shortened: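 Rat pancreatic cancer DSL-6A/C1 cells were cultured in supernatant from LTC-14 PSCs (PSC-CM) with compound added at 0.5 μM for 24 h. Viability was then read by MTT: 4 h incubation with MTT (5 mg/mL stock), absorbance at 570 nm. Run in triplicate, compared with PSC-CM alone.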

[16] = biological target: T1, Vitamin D3 receptor (Homo sapiens); assay: Agonist activity at VDR (unknown origin) expressed in HEK293 cells co-transfected with pGL4.27-SPP3-Luc and CMV-hRXRalpha and pCMX-Renilla plasmids after 24 hrs by dual luciferase reporter gene assay; type: cell-based; details: filed as agonist, dose 0.0001-1 µM
Procedure, shortened: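 HEK293 cells in 48-well plates were transfected per well with 40 ng TK-Spp×3-LUC reporter, 20 ng pCMX-Renilla, 30 ng pENTER-CMV-hRXRα and 100 ng pCMX-VDR using Lipofectamine 2000. Compounds were added 8 h post-transfection, and dual-luciferase activity was read 24 h later. Firefly signal was normalised to Renilla. The experiment was run three times.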

Vitamin D3 receptor = biological target: T2, Vitamin D3 receptor (Homo sapiens, UniProt P11473); assay: Binding affinity to VDR (unknown origin) by fluorescence polarization assay
T2 sequence (P11473 whole entry): T1 sequence (whole entry)
Procedure, shortened: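 Competitive VDR binding was measured by PolarScreen fluorescence polarization, in triplicate.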

DSL-6A/C1 [17] = assay: Potentiation of gemcitabine-induced antitumor activity against luciferase-tagged rat DSL-6A/C1 cells and GFP-tagged LTC-14 cells co-inoculated in orthotropic xenograft BALB/c nude mouse model of pancreatic cancer assessed as reduction in tumor volume at 500 ug/kg, ip administered once every 3 days for 12 days coadministered with gemcitabine at 100 mg/kg and measured after 3 days post last dose by IVIS optical imaging analysis; type: functional, organism-based; details: dose 500.0 µg/kg, time 12.0 day
Procedure, shortened: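 DSL-6A/C1-luci and LTC-14-GFP cells were co-inoculated orthotopically into the pancreas of nude mice, n=5 per group. Treatment began 7 days after grafting (methods) or 14 days (text). Gemcitabine 100 mg/kg ip every 3 days, alone or with compound 500 μg/kg or calcipotriol 60 μg/kg in ethanol/polyoxyethylene castor oil/saline (1:1:18), for 12 days. Tumour growth was followed by bioluminescence imaging.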

LTC-14 [18] = assay: Inhibition of rat LTC-14 cells activation assessed as reduction in ECM deposition resulting in doxorubicin accumulation in PSC spheres pretreated with compounds followed by doxorubicin addition by laser confocal microscopy analysis; type: functional, cell-based
Procedure, shortened: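 LTC-14 cells were grown in 3D culture to form PSC spheres and treated with compounds. Fluorescent doxorubicin was then added, and its penetration into the spheres was imaged by laser confocal microscopy. Three repeats, versus untreated control.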

Row | SMILES | inhibition (LTC-14 [1]) | RBA [2] | IC50 [3] [µM] | inhibition (LTC-14 [4]) | Activity [5] | inhibition (LTC-14 [6]) | inhibition (LTC-14 [7]) | inhibition (LTC-14 [8]) | inhibition (LTC-14 [9]) | inhibition (LTC-14 [10]) | inhibition (LTC-14 [11]) | RBA ([2]; filed as agonist) [%] | also measured
1 | CCN(CC)CCNC(=O)c1ccc(C(CC)(CC)c2ccc(OCCC(C)(C)O)c(C)c2)n1CC | Active | 36% | > 10 | Active | Non-Toxic | Active | Active | Active | Active | Active | Active |  | 
2 | CCn1cc(C(CC)(CC)c2ccc(OCC(C)O)c(C)c2)cc1C(=O)NCC(O)CO (stereo unspecified) | Active |  | > 10 | Active | Non-Toxic | Active | Active | Active | Active | Active | Active | 86 | inhibition (LTC-14 [12]): Active; inhibition (Mus musculus): Active; Activity (DSL-6A/C1 [13]): Active; inhibition (LTC-14 [14]): Active; Activity (DSL-6A/C1 [15]): inactive; Activity [16]: Dose-dependent effect; IC50 (Vitamin D3 receptor): 0.0816 µM; TGI (DSL-6A/C1 [17]): Active; inhibition (LTC-14 [18]): Active
3 | CCn1c(C(=O)NCCN2CCCCC2)ccc1C(CC)(CC)c1ccc(OCCC(C)(C)O)c(C)c1 | Active | 24% | > 10 | Active | Non-Toxic | Active | Active | Active | Active | Active | Active |  | 
4 | CCn1cc(C(CC)(CC)c2ccc(OCC(C)O)c(C)c2)cc1C(=O)NCCN1CCCCC1 (stereo unspecified) | Active | inactive | > 10 | Active | Non-Toxic | Active | Active | Active | Active | Active | Active |  | 
5 | CCn1c(C(=O)NCCN2CCN(C)CC2)ccc1C(CC)(CC)c1ccc(OCCC(C)(C)O)c(C)c1 | Active |  | > 10 | Active | Non-Toxic | Active | Active | Active | Active | Active | Active | 68 | inhibition (LTC-14 [12]): Active; inhibition (LTC-14 [14]): Active
6 | CCN(CC)CCCNC(=O)c1ccc(C(CC)(CC)c2ccc(OCCCC(O)(CC)CC)c(C)c2)n1CC | Active | 23% | > 10 | Active |  | Active |  |  |  |  |  |  | 
7 | CCN(CC)CCNC(=O)c1cc(C(CC)(CC)c2ccc(OCC(C)O)c(C)c2)cn1CC (stereo unspecified) | Active | inactive | > 10 | Active |  | Active |  |  |  |  |  |  | 
8 | CCn1cc(C(CC)(CC)c2ccc(OCC(C)O)c(C)c2)cc1C(=O)NCCCN1CCN(C)CC1 (stereo unspecified) | Active |  | > 10 | Active |  | Active |  |  |  |  |  | 62 | 
9 | CCN(CC)CCCNC(=O)c1ccc(C(CC)(CC)c2ccc(OCC(O)c3ccccc3)c(C)c2)n1CC (stereo unspecified) | Active |  | > 10 | Active |  | Active |  |  |  |  |  | 75 | 
10 | CCN(CC)CCCNC(=O)c1cc(C(CC)(CC)c2ccc(OCCCCCC(O)(CC)CC)c(C)c2)cn1CC | Active | 32% | > 10 | Active |  | Active |  |  |  |  |  |  | 
11 | CCN(CC)CCCNC(=O)c1cc(C(CC)(CC)c2ccc(OCC(O)c3ccccc3)c(C)c2)cn1CC (stereo unspecified) | Active |  | > 10 | Active |  | Active |  |  |  |  |  | 59 | 
12 | CCN(CC)CCNC(=O)c1ccc(C(CC)(CC)c2ccc(OCCCCC(O)(CC)CC)c(C)c2)n1CC | Active |  | > 10 | Active |  | Active |  |  |  |  |  | 71 | 
